Laboratory results as given in ChEMBL document CHEMBL2331531, “Synthesis and biological evaluation of urea derivatives as highly potent and selective rho kinase inhibitors” (J Med Chem, 2013).

Columns and labels:
[1] = Inhibition of PKA (unknown origin) after 70 mins by luminescence assay; parameters: species or system Homo sapiens
[2] = Half life in human liver microsomes; assay type: ADME, Microsome
[3] = target: Rho-associated protein kinase 2 (Homo sapiens, UniProt O75116); assay: Inhibition of ROCK2 (unknown origin) after 4 hrs by HTRF assay
Rho-associated protein kinase 2, sequence (O75116 whole entry): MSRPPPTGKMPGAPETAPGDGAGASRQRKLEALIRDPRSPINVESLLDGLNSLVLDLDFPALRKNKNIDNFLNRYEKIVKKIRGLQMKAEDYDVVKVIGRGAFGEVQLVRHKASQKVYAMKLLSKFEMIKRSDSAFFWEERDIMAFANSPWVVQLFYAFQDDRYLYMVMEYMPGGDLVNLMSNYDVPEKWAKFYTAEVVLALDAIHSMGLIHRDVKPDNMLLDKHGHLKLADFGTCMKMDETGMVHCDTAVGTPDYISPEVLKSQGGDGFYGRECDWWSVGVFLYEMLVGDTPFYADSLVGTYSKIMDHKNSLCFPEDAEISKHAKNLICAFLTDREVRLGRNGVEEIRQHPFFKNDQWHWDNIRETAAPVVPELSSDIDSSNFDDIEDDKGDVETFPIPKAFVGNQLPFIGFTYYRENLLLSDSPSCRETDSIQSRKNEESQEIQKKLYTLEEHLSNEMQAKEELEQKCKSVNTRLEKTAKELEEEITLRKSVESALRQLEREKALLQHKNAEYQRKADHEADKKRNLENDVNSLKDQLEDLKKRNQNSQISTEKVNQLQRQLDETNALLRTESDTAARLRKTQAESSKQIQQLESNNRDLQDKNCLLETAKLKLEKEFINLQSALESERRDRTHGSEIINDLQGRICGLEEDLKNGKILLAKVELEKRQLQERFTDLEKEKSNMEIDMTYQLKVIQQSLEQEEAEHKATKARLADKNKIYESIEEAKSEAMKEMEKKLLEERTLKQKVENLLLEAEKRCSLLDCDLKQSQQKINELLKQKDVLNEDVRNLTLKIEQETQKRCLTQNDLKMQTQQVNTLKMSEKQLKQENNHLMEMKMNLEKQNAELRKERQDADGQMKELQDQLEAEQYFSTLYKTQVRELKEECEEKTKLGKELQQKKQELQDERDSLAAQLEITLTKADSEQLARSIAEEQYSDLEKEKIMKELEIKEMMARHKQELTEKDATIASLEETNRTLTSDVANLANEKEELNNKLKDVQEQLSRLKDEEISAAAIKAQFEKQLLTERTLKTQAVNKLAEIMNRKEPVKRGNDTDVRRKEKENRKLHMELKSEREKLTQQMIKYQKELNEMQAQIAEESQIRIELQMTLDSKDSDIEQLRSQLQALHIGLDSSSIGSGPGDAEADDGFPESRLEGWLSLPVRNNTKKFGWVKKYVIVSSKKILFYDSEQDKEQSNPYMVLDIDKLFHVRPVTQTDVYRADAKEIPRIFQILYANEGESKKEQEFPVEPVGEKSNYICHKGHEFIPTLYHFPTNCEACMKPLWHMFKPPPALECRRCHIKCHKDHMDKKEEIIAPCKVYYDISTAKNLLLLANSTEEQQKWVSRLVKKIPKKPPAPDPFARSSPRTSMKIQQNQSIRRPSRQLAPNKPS

[4] = Inhibition of ROCK-mediated myosin light chain bisphosphorylation in rat A7R5 cells after 1 hr by fluorescence assay in presence of L-alpha-lysophosphatidic acid; assay type: cell-based
How it was run: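 A7r5 cells in 20% FBS DMEM, plated 5000/well overnight, serum-starved 4 h in 0.05% FBS DMEM; compound 13333 nM to 18 nM final for 1 h, then 10 μM LPA 10 min; fixed, permeabilized, anti-ppMLC plus IR800 secondary; infrared scan, ppMLC signal normalized to TO-PRO-3 nuclear signal. IC50 as mean of two or more experiments.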

[5] = Aqueous solubility in potassium phosphate buffer at pH 5.5 after 24 hrs by HPLC analysis; assay type: physicochemical; settings: pH 5.5, 24 h
[6] = Oral bioavailability in Sprague-Dawley rat at 2 mg/kg by LC-MS/MS analysis; assay type: ADME, organism-based; settings: in vivo
[7] = Cmax in Sprague-Dawley rat at 1 mg/kg, iv by LC-MS/MS analysis; assay type: ADME, organism-based; parameters: dose 1 mg/kg, route intravenous; settings: in vivo
[8] = AUC in Sprague-Dawley rat at 1 mg/kg, iv by LC-MS/MS analysis; assay type: ADME, organism-based, Plasma; parameters: dose 1 mg/kg, route intravenous; settings: Sprague-Dawley, plasma
[9] = Half life in Sprague-Dawley rat at 1 mg/kg, iv by LC-MS/MS analysis; assay type: ADME, organism-based; parameters: dose 1 mg/kg, route intravenous; settings: in vivo
[10] = Volume of distribution in Sprague-Dawley rat at 1 mg/kg, iv by LC-MS/MS analysis; assay type: ADME, organism-based; parameters: dose 1 mg/kg, route intravenous; settings: in vivo
[11] = Clearance in Sprague-Dawley rat at 1 mg/kg, iv by LC-MS/MS analysis; assay type: ADME, organism-based; parameters: dose 1 mg/kg, route intravenous; settings: in vivo
CYP3A4 = CYP3A4 (Homo sapiens, UniProt P08684); assay: Inhibition of CYP3A4 (unknown origin)-mediated midazolam hydroxylation to 1'-Hydroxymidazolam at 10 uM relative to control; assay type: ADME; settings: probe midazolam
CYP3A4, sequence (P08684 whole entry): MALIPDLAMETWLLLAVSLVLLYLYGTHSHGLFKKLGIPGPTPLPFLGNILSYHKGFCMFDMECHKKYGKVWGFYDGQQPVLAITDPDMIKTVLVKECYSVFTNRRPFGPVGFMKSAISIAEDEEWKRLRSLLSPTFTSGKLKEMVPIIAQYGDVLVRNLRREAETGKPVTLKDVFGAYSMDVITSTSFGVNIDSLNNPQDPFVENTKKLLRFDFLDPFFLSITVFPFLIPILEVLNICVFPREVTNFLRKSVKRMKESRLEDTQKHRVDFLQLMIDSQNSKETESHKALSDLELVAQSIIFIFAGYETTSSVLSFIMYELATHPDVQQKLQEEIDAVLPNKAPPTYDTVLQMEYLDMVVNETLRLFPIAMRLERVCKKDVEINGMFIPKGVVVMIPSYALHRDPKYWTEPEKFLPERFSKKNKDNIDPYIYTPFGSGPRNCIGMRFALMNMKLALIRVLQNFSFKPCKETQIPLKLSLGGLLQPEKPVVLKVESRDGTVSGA

CYP2D6 = CYP2D6 (Homo sapiens, UniProt P10635); assay: Inhibition of CYP2D6 (unknown origin)-mediated bufuralol hydroxylation to 4'-Hydroxybufuralol at 10 uM relative to control; assay type: ADME; settings: probe bufuralol
CYP2D6, sequence (P10635 whole entry): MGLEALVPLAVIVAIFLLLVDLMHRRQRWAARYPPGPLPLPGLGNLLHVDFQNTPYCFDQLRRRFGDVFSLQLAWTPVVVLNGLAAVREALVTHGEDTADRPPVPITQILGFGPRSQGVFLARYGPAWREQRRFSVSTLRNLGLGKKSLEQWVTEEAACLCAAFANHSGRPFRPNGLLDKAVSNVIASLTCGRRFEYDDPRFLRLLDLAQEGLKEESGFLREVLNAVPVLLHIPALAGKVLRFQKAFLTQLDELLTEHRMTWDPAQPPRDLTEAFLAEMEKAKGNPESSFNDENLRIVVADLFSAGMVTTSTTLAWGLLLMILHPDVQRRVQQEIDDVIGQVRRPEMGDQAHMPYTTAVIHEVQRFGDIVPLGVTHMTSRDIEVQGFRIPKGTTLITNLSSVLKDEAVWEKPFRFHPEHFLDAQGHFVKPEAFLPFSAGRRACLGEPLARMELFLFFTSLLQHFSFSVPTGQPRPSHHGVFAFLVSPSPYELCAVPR

CYP2C9 = CYP2C9 (Homo sapiens, UniProt P11712); assay: Inhibition of CYP2C9 (unknown origin)-mediated tolbutamide hydroxylation to hydroxy tolbutamide at 10 uM relative to control; assay type: ADME; settings: probe tolbutamide
CYP2C9, sequence (P11712 whole entry): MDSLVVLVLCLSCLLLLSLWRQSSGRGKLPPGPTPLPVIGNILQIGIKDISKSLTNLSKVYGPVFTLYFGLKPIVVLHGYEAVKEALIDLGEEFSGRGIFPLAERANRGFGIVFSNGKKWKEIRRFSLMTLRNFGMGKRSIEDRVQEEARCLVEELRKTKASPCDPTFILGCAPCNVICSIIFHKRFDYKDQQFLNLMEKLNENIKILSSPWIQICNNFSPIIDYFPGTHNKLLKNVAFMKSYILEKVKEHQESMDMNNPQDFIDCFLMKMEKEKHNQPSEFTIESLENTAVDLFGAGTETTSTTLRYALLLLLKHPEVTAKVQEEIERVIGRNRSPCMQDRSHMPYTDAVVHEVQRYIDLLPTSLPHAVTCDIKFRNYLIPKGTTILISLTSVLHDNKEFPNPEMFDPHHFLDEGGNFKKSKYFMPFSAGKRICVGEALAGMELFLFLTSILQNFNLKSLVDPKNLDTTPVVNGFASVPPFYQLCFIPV

CYP1A2 = target: T1, CYP1A2 (Homo sapiens, UniProt P05177); assay: Inhibition of CYP1A2 (unknown origin)-mediated phenaceten demethylation to acetaminophen at 10 uM relative to control; assay type: ADME; settings: probe phenacetin (printed: phenaceten)
T1 sequence (P05177 whole entry): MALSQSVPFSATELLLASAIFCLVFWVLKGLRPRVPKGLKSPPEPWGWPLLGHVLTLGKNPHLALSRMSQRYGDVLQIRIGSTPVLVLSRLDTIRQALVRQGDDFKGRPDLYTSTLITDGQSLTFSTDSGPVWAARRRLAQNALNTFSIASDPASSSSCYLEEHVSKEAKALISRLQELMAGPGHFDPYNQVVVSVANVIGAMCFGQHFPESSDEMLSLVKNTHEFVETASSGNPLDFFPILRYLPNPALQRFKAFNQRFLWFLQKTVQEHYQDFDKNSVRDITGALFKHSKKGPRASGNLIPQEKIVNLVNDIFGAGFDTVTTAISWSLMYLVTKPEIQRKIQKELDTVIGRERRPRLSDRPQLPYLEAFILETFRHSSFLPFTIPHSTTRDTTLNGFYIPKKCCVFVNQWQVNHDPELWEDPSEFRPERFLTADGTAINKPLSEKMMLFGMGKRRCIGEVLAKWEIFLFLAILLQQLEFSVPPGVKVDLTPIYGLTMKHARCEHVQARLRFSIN

[12] = target: Rho-associated protein kinase 1 (Homo sapiens, UniProt Q13464); assay: Inhibition of ROCK1 (unknown origin) after 4 hrs by HTRF assay
Rho-associated protein kinase 1, sequence (Q13464 whole entry): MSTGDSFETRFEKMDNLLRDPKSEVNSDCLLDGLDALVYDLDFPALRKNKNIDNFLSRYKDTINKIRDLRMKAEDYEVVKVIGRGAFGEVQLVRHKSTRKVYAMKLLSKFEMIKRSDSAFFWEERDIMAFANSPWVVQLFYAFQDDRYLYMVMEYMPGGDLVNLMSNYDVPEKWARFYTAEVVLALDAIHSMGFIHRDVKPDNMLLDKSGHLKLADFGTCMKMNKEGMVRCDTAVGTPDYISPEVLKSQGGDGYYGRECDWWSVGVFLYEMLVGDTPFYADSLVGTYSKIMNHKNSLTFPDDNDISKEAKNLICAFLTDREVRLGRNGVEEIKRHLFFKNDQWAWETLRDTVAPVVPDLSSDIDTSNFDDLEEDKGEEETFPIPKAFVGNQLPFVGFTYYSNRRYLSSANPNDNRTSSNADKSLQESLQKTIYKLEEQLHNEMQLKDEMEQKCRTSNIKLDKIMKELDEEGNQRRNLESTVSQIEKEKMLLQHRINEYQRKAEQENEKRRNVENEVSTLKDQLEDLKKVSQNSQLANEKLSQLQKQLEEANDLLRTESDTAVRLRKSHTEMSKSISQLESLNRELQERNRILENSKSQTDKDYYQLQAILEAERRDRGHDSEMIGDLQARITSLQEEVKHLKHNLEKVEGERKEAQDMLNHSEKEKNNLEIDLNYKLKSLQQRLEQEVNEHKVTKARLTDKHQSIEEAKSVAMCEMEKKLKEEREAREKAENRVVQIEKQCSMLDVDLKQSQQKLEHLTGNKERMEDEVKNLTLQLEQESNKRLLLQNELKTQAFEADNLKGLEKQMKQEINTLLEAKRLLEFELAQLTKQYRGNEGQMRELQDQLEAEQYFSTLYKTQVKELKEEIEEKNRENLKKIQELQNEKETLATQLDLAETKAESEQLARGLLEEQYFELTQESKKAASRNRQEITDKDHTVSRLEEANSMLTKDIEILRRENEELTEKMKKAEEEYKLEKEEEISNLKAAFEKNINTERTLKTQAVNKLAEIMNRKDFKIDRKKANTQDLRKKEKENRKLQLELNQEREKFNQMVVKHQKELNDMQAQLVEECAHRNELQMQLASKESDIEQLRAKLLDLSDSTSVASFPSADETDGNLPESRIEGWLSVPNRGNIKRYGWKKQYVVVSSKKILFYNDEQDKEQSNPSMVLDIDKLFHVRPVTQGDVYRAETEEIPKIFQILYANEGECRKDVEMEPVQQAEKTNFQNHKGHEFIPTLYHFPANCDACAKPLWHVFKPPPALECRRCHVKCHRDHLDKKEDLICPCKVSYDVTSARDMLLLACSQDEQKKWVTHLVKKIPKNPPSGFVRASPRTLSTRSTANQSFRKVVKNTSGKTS

IC50 [1] [nM]	half-life [2] [min]	IC50 [3] [nM]	IC50 [4] [nM]	SMILES	further results
> 20000	–	> 20000	–	COc1cccc(CNC(=O)N(CCN2CCCC2)c2ccc(-c3cn[nH]c3)cc2)c1	–
1020	> 120	14	33	O=C(Nc1ccc(-c2cn[nH]c2)cc1F)N(CCO)Cc1ccccc1	–
> 20000	–	253	–	COc1cccc(CNC(=O)Nc2ccc(-c3cn[nH]c3)cc2)c1OC	–
8000	–	280	–	O=C(Nc1ccc(-c2cn[nH]c2)cc1)N1CCc2ccccc2C1	–
> 20000	–	7	> 2700	O=C(Nc1ccc(-c2cn[nH]c2)cc1)OCc1ccccc1	–
11200	–	331	–	COc1ccc(CNC(=O)Nc2ccc(-c3cn[nH]c3)cc2)c(OC)c1	–
518	–	357	–	COc1ccc(CNC(=O)Nc2ccc(-c3cn[nH]c3)cc2)cc1F	–
10500	21	17	180	COCCN(Cc1cccc(OC)c1)C(=O)Nc1ccc(-c2cn[nH]c2)cc1	–
18400	11	3	67	COc1cccc(CN(C(=O)Nc2ccc(-c3cn[nH]c3)cc2)C(C)C)c1	–
438	> 120	1	48	O=C(Nc1ccc(-c2cn[nH]c2)cc1)NC(CCO)c1ccccc1 (centres undefined)	–
4200	–	2980	–	COc1cccc(CNC(=O)N(CCN(C)C)c2ccc(-c3cn[nH]c3)cc2)c1	–
4870	112	2	40	COc1cccc(C(CCO)NC(=O)Nc2ccc(-c3cn[nH]c3)cc2)c1 (centres undefined)	solubility [5]: soluble; bioavailability [6]: 4%; Cmax [7]: 12 µM; AUC [8]: 7.9 µM·h; half-life [9]: 42 min; Vd [10]: 0.25 L/kg; clearance [11]: 5.9 mL/min/kg; inhibition at 10 µM (CYP3A4): 37%; inhibition at 10 µM (CYP2D6): 37%; inhibition at 10 µM (CYP2C9): 67%; inhibition at 10 µM (CYP1A2): 3%; IC50 [12]: 11 nM
470	17	2	28	COc1cccc(CN(CCN(C)C)C(=O)Nc2ccc(-c3cn[nH]c3)cn2)c1	solubility [5]: soluble; inhibition at 10 µM (CYP3A4): 8%; inhibition at 10 µM (CYP2D6): 51%; inhibition at 10 µM (CYP2C9): 5%; inhibition at 10 µM (CYP1A2): -21%; IC50 [12]: 10 nM

The remaining lines, values behind:

SMILES	IC50 [1] [nM]	half-life [2] [min]	IC50 [3] [nM]	IC50 [4] [nM]	further results
CCN(Cc1cccc(OC)c1)C(=O)Nc1ccc(-c2cn[nH]c2)cc1	4670	25	1	44	–
COc1cccc(CNC(=O)N(CCO)c2ccc(-c3cn[nH]c3)cc2)c1	> 20000	–	611	–	–
O=C(Nc1ccc(-c2cn[nH]c2)cc1)NC(CO)c1ccccc1 (centres undefined)	389	> 120	2	150	–
O=C(NCCCc1ccccc1)Nc1ccc(-c2cn[nH]c2)cc1	> 20000	–	1020	–	–
COc1cccc(CN(CCN)C(=O)Nc2ccc(-c3cn[nH]c3)cc2)c1	72	> 120	< 1	8	–
COc1cccc(CN(CCN(C)C)C(=O)Nc2ccc(-c3cn[nH]c3)cc2OCCN(C)C)c1	–	–	170	–	–
COc1cccc(CNC(=O)N(CCCN(C)C)c2ccc(-c3cn[nH]c3)cc2)c1	12000	–	3320	–	–
COc1cccc(CN(CCCN2CCOCC2)C(=O)Nc2ccc(-c3cn[nH]c3)cc2)c1	724	4	4	84	–
COc1cccc(CNC(=O)N(C)c2ccc(-c3cn[nH]c3)cc2)c1	> 20000	–	87	–	–
COc1ccc(OC)c(CNC(=O)Nc2ccc(-c3cn[nH]c3)cc2)c1	> 20000	–	570	–	–
COc1ccc(CNC(=O)Nc2ccc(-c3cn[nH]c3)cc2)cc1OC	> 20000	–	425	–	–
O=C(NCC1CCCCC1)Nc1ccc(-c2cn[nH]c2)cc1	> 20000	–	751	–	–
O=C(NCCc1ccccc1)Nc1ccc(-c2cn[nH]c2)cc1	3100	–	88	> 2700	–
O=C(CCc1ccccc1)Nc1ccc(-c2cn[nH]c2)cc1	266	–	24	91	–
COc1cccc(OC)c1CNC(=O)Nc1ccc(-c2cn[nH]c2)cc1	13500	–	924	–	–
COc1cccc(CN(CCCN2CCCCC2)C(=O)Nc2ccc(-c3cn[nH]c3)cc2)c1	822	14	4	75	–
COc1cc(CNC(=O)Nc2ccc(-c3cn[nH]c3)cc2)cc(OC)c1	> 20000	–	281	–	–
O=C(Nc1ccccc1)Nc1ccc(-c2cn[nH]c2)cc1	> 20000	–	304	–	–
COc1cccc(CN(CCCN2CCCC2)C(=O)Nc2ccc(-c3cn[nH]c3)cc2)c1	228	59	5	18	–
COc1cccc(CN(C(=O)Nc2ccc(-c3cn[nH]c3)cc2)C2CC2)c1	1700	25	1	4	–
CN(C)CCC(NC(=O)Nc1ccc(-c2cn[nH]c2)cc1)c1ccccc1 (centres undefined)	238	> 60	2	40	solubility [5]: soluble; bioavailability [6]: 0%; Cmax [7]: 0.2 µM; AUC [8]: 0.5 µM·h; half-life [9]: 144 min; Vd [10]: 20 L/kg; clearance [11]: 91 mL/min/kg; inhibition at 10 µM (CYP3A4): 10%; inhibition at 10 µM (CYP2D6): 59%; inhibition at 10 µM (CYP2C9): 16%; inhibition at 10 µM (CYP1A2): -1%; IC50 [12]: 6 nM
COc1cccc(CN(CCO)C(=O)Nc2ccc(-c3cn[nH]c3)cc2OCCO)c1	615	–	< 1	220	–
O=C(Nc1ccc(-c2cn[nH]c2)cc1)OCCc1ccccc1	> 20000	–	55	2640	–
